Positions count from the first letter of the chain named.
Key:
Conditions in all cases: stereoisomer not certain
OR1D5 (Homo sapiens) = biological target: T1, OR1D5 (Homo sapiens) (UniProt P58170)
T1 sequence (whole entry): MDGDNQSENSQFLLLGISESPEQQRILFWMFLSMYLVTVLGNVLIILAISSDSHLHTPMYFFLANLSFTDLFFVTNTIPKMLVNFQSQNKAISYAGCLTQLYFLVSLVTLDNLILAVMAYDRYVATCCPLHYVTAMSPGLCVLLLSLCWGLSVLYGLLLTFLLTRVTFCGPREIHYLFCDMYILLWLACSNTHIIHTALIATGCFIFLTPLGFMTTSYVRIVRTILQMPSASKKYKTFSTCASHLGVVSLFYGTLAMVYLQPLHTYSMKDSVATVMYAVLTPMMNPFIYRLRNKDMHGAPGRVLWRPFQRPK
Outline: (§1)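 Each entry records the cell line, G-protein, co-transfected protein and tags used. Methods varied with the source, often transient luciferase assays in mammalian cell lines. A receptor–molecule pair is called responsive (active) if the original authors judged its signal statistically different from baseline and non-responsive (inactive) otherwise.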

OR1E1 (Homo sapiens) = biological target: T2, OR1E1 (Homo sapiens) (UniProt P30953)
T2 sequence (whole entry): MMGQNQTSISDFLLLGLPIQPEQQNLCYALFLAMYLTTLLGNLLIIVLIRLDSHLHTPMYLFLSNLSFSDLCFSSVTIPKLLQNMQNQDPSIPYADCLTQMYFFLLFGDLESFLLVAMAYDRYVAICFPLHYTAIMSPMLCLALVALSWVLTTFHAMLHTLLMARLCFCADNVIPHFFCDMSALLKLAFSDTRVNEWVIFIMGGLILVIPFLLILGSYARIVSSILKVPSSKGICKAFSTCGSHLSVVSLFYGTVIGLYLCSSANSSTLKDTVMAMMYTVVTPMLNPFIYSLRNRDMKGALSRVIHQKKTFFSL
Outline: as §1

OR1E2 (Homo sapiens) = biological target: T3, OR1E2 (Homo sapiens) (UniProt P47887)
T3 sequence (whole entry): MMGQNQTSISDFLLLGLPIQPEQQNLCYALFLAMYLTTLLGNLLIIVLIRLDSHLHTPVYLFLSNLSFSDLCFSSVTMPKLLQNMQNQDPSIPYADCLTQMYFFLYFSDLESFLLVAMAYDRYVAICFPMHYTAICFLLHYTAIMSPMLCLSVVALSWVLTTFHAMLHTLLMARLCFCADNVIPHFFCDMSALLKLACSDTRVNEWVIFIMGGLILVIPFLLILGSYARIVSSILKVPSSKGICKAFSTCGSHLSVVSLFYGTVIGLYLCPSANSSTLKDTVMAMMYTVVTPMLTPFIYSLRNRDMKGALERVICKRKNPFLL
Outline: as §1

OR1E2 = tested on: T4, OR1E2
T4 sequence (whole entry): T3 sequence (whole entry) with C27R
Outline: as §1

OR1F1 (Homo sapiens) = biological target: T5, OR1F1 (Homo sapiens) (UniProt O43749)
T5 sequence (whole entry): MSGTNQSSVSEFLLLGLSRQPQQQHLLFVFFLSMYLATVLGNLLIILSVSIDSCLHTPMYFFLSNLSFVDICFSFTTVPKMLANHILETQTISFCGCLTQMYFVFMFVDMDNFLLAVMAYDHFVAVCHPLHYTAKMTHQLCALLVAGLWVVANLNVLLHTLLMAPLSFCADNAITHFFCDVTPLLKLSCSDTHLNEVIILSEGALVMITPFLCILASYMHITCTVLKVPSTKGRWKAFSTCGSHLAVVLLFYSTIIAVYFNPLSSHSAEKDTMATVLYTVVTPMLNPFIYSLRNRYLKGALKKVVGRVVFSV
Outline: as §1

OR1D4 (Homo sapiens) = biological target: T6, OR1D4 (Homo sapiens) (UniProt P47884)
T6 sequence (whole entry): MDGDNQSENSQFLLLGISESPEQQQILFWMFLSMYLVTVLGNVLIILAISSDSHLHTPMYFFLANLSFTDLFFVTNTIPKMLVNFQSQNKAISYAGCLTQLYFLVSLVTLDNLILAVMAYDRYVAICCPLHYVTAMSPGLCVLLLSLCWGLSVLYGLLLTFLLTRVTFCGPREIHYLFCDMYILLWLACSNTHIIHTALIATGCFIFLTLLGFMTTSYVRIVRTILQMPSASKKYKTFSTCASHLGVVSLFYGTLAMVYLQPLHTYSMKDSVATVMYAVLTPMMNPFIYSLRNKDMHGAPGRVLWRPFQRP
Outline: as §1

OR1E3 (Homo sapiens) = OR1E3 (Homo sapiens) (UniProt Q8WZA6)
Chain of OR1E3 (Homo sapiens) (Q8WZA6 whole entry): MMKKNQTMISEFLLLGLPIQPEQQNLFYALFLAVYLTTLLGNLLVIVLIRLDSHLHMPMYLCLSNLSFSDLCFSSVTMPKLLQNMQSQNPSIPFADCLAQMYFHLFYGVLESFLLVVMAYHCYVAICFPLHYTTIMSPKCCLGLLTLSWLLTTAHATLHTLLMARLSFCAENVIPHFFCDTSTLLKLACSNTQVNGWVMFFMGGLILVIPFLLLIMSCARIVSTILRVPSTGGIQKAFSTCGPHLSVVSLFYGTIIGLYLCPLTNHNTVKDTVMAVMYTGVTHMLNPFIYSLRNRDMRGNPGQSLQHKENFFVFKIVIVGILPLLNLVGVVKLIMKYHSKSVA
Outline: as §1

OR1D2 [1] = tested on: OR1D2
Outline: as §1
Target sequence in this assay (as listed by the source): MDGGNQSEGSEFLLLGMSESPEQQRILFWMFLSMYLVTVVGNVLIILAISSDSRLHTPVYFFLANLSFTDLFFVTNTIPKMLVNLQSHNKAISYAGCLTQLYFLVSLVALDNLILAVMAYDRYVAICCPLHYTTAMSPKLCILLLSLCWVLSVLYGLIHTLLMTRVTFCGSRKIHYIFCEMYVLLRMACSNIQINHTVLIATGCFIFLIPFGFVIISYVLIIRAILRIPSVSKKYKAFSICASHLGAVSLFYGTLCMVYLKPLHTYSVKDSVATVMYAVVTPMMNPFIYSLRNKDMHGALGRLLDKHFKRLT

OR1D2 [2] = tested on: OR1D2; remark: listed apart in the source
Outline: as §1
Target sequence in this assay (as listed by the source): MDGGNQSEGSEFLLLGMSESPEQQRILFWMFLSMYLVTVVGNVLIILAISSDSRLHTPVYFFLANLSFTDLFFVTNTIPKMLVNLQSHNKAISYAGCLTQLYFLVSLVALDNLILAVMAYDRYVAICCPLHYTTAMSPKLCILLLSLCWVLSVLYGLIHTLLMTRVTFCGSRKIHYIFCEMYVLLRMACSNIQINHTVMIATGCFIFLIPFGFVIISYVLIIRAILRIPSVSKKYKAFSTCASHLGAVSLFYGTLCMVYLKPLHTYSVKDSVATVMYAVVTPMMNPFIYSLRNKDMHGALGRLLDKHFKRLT

OR1D2 [3] = tested on: OR1D2; remark: listed apart in the source
Outline: as §1
Target sequence in this assay (as listed by the source): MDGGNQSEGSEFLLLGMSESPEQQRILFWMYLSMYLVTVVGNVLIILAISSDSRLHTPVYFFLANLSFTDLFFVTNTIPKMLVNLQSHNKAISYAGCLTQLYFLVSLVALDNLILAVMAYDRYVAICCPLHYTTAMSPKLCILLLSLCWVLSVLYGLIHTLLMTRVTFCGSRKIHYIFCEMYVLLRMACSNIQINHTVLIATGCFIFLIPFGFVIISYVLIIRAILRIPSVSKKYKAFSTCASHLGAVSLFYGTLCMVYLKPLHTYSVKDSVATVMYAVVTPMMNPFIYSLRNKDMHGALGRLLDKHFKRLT

Measured: odorant receptor agonist call

CCCC(S)CCOC(C)=O (stereo not drawn)
inactive: OR1D5 (Homo sapiens) | OR1E1 (Homo sapiens) | OR1E2 (Homo sapiens) | OR1E2 | OR1F1 (Homo sapiens)

CC(CO)CS (stereo not drawn)
inactive: OR1D4 (Homo sapiens) | OR1D5 (Homo sapiens) | OR1E1 (Homo sapiens) | OR1E2 (Homo sapiens) | OR1F1 (Homo sapiens)

CCCCCC(S)C(C)CO (stereo not drawn)
inactive: OR1D4 (Homo sapiens) | OR1D5 (Homo sapiens) | OR1E1 (Homo sapiens) | OR1E2 (Homo sapiens) | OR1F1 (Homo sapiens)

CCC1OC(C)=C(O)C1=O (stereo not drawn)
inactive: OR1D5 (Homo sapiens) | OR1E1 (Homo sapiens) | OR1E2 (Homo sapiens) | OR1E2 | OR1F1 (Homo sapiens)

CC1CCCCCCCCCCCCC(=O)C1 (stereo not drawn)
inactive: OR1D4 (Homo sapiens) | OR1D5 (Homo sapiens) | OR1E2 (Homo sapiens) | OR1E3 (Homo sapiens) | OR1F1 (Homo sapiens)

CC1=NC(C)C(C)S1 (stereo not drawn)
inactive: OR1D5 (Homo sapiens) | OR1E1 (Homo sapiens) | OR1E2 (Homo sapiens) | OR1E2 | OR1F1 (Homo sapiens)

CC1=C(O)C(=O)C(C)O1 (stereo not drawn)
inactive: OR1D5 (Homo sapiens) | OR1E1 (Homo sapiens) | OR1E2 (Homo sapiens) | OR1E2 | OR1F1 (Homo sapiens)

CCC1OC(=O)C(O)=C1C (stereo not drawn)
inactive: OR1D5 (Homo sapiens) | OR1E1 (Homo sapiens) | OR1E2 (Homo sapiens) | OR1E2 | OR1F1 (Homo sapiens)

CC1=C(O)C(=O)OC1C (stereo not drawn)
inactive: OR1D5 (Homo sapiens) | OR1E1 (Homo sapiens) | OR1E2 (Homo sapiens) | OR1E2 | OR1F1 (Homo sapiens)

CCCCCC(=O)C(C)C(C)=O (stereo not drawn)
inactive: OR1D4 (Homo sapiens) | OR1D5 (Homo sapiens) | OR1E1 (Homo sapiens) | OR1E2 (Homo sapiens) | OR1F1 (Homo sapiens)

CCCCC(S)C(C)CO (stereo not drawn)
inactive: OR1D4 (Homo sapiens) | OR1D5 (Homo sapiens) | OR1E1 (Homo sapiens) | OR1E2 (Homo sapiens) | OR1F1 (Homo sapiens)

CC(=O)c1c(C)c([N+](=O)[O-])c(C(C)(C)C)c([N+](=O)[O-])c1C
inactive: OR1D4 (Homo sapiens) | OR1D5 (Homo sapiens) | OR1E2 (Homo sapiens) | OR1E3 (Homo sapiens) | OR1F1 (Homo sapiens)

Cc1cnc(C)c(C)n1
inactive: OR1D5 (Homo sapiens) | OR1E1 (Homo sapiens) | OR1E2 (Homo sapiens) | OR1E2 | OR1F1 (Homo sapiens)

CCCCCCC=CCCC=O
inactive: OR1D5 (Homo sapiens) | OR1E1 (Homo sapiens) | OR1E2 (Homo sapiens) | OR1E2 | OR1F1 (Homo sapiens)

CC(C=O)Cc1ccc(C(C)(C)C)cc1 (stereo not drawn)
inactive: OR1D2 [1] | OR1D2 [2] | OR1D2 [3]

CCC(S)C(C)CO (stereo not drawn)
inactive: OR1D4 (Homo sapiens) | OR1D5 (Homo sapiens) | OR1E1 (Homo sapiens) | OR1E2 (Homo sapiens) | OR1F1 (Homo sapiens)
